According to ChEMBL document CHEMBL1800057, “Discovery of dual inducible/neuronal nitric oxide synthase (iNOS/nNOS) inhibitor development candidate 4-((2-cyclobutyl-1H-imidazo[4,5-b]pyrazin-1-yl)methyl)-7,8-difluoroquinolin-2(1H)-one (KD7332) part 2: identification of a novel, potent, and selective series of benzimidazole-quinolinone …” (J Med Chem, 2010):

Assays:
[1] = test system: Mus musculus; assay: Neurotoxicity in C57Bl/6j mouse assessed as inability to maintain equilibrium on rotarod up to 1000 mg/kg, po determined 1 to 3 hrs postdose by rotarod test; assay type: toxicity, organism-based; set-up: dose 1000 mg/kg, route oral; conditions: in vivo
Method in brief: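 Male C57Bl/6j mice were acclimated to the rotarod at 4 rpm, then given two training sessions on an accelerating rod (4-40 rpm over 300 s). Only mice with latencies >60 s were kept. After oral dosing, latency to fall from the accelerating rod was recorded at 1, 2 and 3 h.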

[2] = target: Cytochrome P450 2C9 (Homo sapiens, UniProt P11712); assay: Inhibition of human CYP2C9 at >60 uM; assay type: ADME
[3] = target: T1, Voltage-gated inwardly rectifying potassium channel KCNH2 (Homo sapiens, UniProt Q12809); assay: Inhibition of human ERG at >30 uM by patch clamp assay
[4] = target: T2, Cytochrome P450 2C19 (Homo sapiens, UniProt P33261); assay: Inhibition of human CYP2C19 at >38 uM; assay type: ADME
[5] = target: Cytochrome P450 3A4 (Homo sapiens, UniProt P08684); assay: Inhibition of human CYP3A4 at >100 uM; assay type: ADME
[6] = test system: Brain; assay: Drug uptake in rat brain by microdialysis relative to compound plasma level; assay type: ADME, tissue-based; conditions: in vivo
[7] = target: T1, Voltage-gated inwardly rectifying potassium channel KCNH2; assay: Inhibition of human ERG by patch clamp assay
[8] = test system: Mus musculus; assay: Antinociceptive activity against formalin-induced pain in mouse assessed as attenuation of nocifensive phase 2 behaviors during phase 2 (25 to 45 mins post formalin injection) administered via oral gavage 30 mins before to formalin challenge; assay type: functional
Method in brief: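 Mice were given compound by oral gavage in PEG/Tween 80/PVP + CMC vehicle 30 min before 20 μL of 5% formalin was injected into the left hind paw. Paw flinching, licking and biting were timed in 5 min bins by a single observer. Read-out was time in nociceptive behaviour at 25-45 min. Mean ± SE, n = 5-6, one-way ANOVA with post hoc tests.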

[9] = organism: Homo sapiens; assay: Ratio of IC50 for human eNOS to EC50 for human iNOS
[10] = organism: Homo sapiens; assay: Ratio of IC50 for human nNOS to EC50 for human iNOS
[11] = test system: Mus musculus; assay: Inhibition of LPS-induced iNOS activation in BALB/c mouse assessed as plasma nitrate levels at 30 mg/kg administered via oral gavage before LPS challenge measured after 6 to 8 hrs using 2,3-diaminonaphthalene by fluorescence assay relative to control; assay type: functional
Method in brief: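 Male BALB/c mice dosed by oral gavage (90% PEG/5% Tween 80/5% PVP + 0.5% w/v CMC) immediately before LPS (10 mg/kg ip in 0.9% NaCl). Mice killed at 6 h. EDTA plasma analysed for nitrate and drug levels; nitrite measured by DAN fluorescence.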

[12] = target: T3, Nitric oxide synthase 3 (Homo sapiens) (UniProt P29474); assay: Inhibition of human eNOS expressed in HEK293 cells assessed as inhibition A23187 induced nitric oxide production at 100 uM incubated for 24 hrs measured after 18 hrs of […] challenge using 2,3-diaminonaphthalene by fluorescence assay; assay type: cell-based
T3 sequence (whole entry): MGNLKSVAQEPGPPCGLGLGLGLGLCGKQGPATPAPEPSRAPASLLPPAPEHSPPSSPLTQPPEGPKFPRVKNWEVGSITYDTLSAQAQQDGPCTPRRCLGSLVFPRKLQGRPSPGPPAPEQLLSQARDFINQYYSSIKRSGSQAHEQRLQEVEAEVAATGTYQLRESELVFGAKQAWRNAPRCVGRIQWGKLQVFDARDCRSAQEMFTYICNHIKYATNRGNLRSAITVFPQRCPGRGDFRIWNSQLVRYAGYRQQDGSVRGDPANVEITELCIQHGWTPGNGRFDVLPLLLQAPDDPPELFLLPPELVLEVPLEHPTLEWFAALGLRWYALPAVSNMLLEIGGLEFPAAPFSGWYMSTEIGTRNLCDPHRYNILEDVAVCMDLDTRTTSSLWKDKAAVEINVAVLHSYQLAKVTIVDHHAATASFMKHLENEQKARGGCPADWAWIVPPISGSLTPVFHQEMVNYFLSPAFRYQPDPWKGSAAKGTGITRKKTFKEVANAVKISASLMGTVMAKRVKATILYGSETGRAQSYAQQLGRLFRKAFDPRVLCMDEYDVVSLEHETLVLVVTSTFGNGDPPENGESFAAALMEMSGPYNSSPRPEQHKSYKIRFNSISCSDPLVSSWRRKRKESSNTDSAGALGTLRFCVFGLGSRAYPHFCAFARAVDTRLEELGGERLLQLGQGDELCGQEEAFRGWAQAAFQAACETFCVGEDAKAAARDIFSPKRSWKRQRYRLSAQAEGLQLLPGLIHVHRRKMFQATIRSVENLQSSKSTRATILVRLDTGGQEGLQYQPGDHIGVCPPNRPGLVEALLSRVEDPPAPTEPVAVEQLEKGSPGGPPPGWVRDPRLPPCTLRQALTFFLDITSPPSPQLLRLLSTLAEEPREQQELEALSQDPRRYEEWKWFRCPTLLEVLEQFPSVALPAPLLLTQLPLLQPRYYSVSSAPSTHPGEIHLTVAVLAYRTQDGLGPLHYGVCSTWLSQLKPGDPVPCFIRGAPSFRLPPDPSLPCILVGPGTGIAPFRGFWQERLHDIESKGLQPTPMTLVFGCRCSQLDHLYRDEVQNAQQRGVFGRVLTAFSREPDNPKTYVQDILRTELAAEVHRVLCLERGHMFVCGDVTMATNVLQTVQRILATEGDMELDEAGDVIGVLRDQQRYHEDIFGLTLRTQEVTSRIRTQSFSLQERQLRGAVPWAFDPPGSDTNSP

[13] = Cmax in mouse 10 mg/kg, po; assay type: ADME, organism-based; set-up: dose 10 mg/kg, route oral; conditions: in vivo
[14] = target: T2, Cytochrome P450 2C19; assay: Inhibition of human CYP2C19 at >60 uM; assay type: ADME

T2 sequence (P33261 whole entry): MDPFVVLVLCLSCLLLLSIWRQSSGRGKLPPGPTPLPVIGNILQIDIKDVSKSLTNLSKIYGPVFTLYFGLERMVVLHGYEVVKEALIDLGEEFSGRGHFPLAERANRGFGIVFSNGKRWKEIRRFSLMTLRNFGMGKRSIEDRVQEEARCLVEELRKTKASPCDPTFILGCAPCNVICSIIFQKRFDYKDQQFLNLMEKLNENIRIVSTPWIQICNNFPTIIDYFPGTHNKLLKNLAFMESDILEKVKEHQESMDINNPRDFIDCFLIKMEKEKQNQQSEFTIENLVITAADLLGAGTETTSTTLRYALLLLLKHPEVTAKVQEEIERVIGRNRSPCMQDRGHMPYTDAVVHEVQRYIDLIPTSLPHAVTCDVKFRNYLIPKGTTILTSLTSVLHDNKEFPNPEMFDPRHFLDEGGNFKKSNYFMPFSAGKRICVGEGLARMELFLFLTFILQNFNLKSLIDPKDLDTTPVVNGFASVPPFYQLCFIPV
T1 sequence (Q12809 whole entry): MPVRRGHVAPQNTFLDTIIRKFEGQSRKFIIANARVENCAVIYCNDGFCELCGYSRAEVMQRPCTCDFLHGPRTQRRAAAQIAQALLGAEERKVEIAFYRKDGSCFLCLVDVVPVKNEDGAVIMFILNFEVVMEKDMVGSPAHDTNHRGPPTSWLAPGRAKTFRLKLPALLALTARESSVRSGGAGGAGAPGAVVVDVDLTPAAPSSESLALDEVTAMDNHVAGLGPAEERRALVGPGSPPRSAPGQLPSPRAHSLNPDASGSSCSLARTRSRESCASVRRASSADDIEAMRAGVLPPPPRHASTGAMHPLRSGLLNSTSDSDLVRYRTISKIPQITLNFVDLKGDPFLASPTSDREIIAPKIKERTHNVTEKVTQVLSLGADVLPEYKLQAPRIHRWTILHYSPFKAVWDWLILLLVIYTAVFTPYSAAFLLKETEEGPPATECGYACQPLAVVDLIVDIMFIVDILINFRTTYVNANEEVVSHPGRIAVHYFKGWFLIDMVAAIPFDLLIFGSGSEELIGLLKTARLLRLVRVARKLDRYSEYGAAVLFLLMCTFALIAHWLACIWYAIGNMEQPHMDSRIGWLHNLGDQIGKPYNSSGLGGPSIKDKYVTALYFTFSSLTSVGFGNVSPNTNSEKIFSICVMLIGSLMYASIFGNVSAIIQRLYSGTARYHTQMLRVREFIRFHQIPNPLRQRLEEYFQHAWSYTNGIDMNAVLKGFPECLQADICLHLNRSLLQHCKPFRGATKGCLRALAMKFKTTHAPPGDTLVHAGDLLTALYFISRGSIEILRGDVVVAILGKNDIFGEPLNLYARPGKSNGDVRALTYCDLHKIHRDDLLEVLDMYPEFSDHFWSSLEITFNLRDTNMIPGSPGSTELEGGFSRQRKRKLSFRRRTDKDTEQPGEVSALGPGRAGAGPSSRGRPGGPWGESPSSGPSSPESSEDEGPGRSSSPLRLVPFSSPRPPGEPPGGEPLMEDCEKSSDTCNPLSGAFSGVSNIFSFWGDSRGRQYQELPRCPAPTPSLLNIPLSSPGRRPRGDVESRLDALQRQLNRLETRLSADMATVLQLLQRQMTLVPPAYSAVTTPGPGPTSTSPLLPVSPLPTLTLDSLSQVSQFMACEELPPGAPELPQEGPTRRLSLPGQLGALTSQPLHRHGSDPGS
Cytochrome P450 2C9, sequence (P11712 whole entry): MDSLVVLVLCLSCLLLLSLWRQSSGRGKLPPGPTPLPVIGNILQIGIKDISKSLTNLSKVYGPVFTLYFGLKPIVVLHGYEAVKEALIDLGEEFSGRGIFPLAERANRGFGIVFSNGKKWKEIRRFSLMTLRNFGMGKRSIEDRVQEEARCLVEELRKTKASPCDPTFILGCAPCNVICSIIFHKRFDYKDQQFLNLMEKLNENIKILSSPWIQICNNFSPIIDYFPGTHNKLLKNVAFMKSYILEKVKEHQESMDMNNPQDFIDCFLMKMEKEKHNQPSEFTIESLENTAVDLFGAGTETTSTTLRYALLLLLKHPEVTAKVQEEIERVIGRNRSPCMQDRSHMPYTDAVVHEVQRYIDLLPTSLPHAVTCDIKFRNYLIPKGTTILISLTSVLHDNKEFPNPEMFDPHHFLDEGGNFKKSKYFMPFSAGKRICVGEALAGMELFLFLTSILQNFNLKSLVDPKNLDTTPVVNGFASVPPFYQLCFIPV
Cytochrome P450 3A4, sequence (P08684 whole entry): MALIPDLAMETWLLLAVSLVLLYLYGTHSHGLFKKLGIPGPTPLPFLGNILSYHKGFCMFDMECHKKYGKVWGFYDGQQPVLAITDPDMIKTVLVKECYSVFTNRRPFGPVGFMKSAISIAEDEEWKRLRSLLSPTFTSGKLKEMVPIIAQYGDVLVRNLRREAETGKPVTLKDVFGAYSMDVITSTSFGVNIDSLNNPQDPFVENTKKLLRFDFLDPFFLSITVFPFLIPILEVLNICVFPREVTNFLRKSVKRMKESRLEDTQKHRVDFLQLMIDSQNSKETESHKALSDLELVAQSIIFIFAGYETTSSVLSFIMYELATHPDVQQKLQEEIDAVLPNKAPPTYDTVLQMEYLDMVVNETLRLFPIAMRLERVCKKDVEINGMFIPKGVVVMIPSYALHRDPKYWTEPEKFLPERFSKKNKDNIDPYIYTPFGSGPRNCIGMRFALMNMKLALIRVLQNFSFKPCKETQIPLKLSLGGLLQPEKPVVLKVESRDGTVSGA

Structure (SMILES) | inhibition (INH) [2] | inhibition (INH) [3] | EC50 [7] | Cmax [13] | inhibition (INH) [14] | further results
O=c1cc(Cn2c(C3CCC3)nc3nccnc32)c2ccc(F)c(F)c2[nH]1 | < 50% | < 50% | > 30 µM |  |  | Activity [1]: Non-toxic; inhibition (INH) [4]: < 50%; inhibition (INH) [5]: < 50%; Drug uptake [6]: 2%; ED50 [8]: 13 mg/kg
CC(C)Cc1nc2ccccc2n1Cc1cc(=O)[nH]c2c(F)c(F)ccc12 |  |  |  |  |  | Ratio EC50 [9]: > 263; Ratio EC50 [10]: 1.8; inhibition in vivo at 30 mg/kg [11]: 85%; inhibition [12]: < 50%
CC(C)Cc1nc2nccnc2n1Cc1cc(=O)[nH]c2c(F)c(F)ccc12 |  | < 50% | > 30 µM | 3700 ng/mL | < 50% | 
O=c1cc(Cn2c(C3CCC3)nc3nccnc32)c2cccc(F)c2[nH]1 | < 50% |  |  | 15000 ng/mL | < 50% | 
